Results as given in ChEMBL document CHEMBL5620393, “New aryl and acylsulfonamides as state-dependent inhibitors of Nav1.3 voltage-gated sodium channel” (Eur J Med Chem, 2023).
pIC50: −log10 of the molar value. Active and inactive are the calls of the source. The rule behind the calls is not given here.

Legend:
[1] = biological target: T1, Sodium channel protein type 5 subunit alpha (Homo sapiens, UniProt Q14524); experiment: Inhibition of human Nav1.5 expressed in CHO cells under tonic pulse 1 by automated patch clamp electrophysiology analysis; assay type: cell-based
T1 sequence (Q14524 whole entry): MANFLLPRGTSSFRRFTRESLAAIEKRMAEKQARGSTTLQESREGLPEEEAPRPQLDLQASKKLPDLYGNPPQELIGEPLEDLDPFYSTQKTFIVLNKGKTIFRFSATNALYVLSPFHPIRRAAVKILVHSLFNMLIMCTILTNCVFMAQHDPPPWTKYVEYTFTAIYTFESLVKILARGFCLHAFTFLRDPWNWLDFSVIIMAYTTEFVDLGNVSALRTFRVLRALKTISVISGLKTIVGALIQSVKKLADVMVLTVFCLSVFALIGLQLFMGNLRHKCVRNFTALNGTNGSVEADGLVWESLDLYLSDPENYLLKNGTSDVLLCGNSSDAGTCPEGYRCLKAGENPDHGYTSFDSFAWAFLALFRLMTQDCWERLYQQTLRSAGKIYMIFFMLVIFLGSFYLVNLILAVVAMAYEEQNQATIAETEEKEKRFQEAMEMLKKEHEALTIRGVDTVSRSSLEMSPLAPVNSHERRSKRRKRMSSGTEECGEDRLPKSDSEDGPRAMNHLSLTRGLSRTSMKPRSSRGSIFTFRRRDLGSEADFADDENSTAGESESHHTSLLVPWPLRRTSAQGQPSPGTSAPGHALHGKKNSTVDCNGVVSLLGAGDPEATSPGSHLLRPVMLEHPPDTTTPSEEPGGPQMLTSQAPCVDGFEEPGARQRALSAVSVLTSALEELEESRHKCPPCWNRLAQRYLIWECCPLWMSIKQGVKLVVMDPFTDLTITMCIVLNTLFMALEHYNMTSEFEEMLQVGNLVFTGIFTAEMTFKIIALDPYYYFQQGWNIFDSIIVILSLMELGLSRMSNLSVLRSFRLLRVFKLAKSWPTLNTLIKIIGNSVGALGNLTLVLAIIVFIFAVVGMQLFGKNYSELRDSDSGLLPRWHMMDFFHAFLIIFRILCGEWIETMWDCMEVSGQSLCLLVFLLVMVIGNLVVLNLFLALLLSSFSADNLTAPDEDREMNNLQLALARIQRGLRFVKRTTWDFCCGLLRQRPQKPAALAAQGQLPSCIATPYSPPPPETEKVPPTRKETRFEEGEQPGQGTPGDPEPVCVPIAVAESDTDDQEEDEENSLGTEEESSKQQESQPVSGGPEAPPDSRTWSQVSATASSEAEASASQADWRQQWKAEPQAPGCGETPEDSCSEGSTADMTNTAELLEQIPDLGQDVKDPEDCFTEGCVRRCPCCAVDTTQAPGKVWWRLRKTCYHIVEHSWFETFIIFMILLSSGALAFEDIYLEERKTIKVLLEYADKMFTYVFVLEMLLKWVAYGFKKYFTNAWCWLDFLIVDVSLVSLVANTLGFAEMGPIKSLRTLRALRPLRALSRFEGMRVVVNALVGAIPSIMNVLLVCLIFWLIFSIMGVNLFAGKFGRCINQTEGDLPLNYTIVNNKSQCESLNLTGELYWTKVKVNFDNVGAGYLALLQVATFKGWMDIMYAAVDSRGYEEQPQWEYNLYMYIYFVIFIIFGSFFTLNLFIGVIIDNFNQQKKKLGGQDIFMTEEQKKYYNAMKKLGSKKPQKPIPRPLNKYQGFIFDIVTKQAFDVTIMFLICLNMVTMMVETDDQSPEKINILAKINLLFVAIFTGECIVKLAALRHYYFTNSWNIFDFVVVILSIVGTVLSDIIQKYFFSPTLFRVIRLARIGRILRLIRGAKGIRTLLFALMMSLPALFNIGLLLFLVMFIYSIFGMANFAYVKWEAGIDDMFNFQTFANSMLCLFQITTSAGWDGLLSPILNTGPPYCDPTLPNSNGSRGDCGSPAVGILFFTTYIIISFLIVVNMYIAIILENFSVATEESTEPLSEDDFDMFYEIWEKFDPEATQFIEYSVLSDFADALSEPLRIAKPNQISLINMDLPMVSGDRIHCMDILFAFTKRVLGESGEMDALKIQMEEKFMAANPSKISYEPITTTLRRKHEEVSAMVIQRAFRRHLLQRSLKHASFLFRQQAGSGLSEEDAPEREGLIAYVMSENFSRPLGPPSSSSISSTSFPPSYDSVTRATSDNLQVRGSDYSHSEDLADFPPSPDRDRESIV

[2] = biological target: T1, Sodium channel protein type 5 subunit alpha; experiment: Inhibition of human Nav1.5 expressed in Xenopus laevis oocytes at closed state at 1 uM by two electrode voltage-clamp assay; assay type: cell-based; conditions: oocyte
How it was run: (§1)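 TEVC on Nav channels expressed in Xenopus laevis oocytes. Each oocyte was injected with 50 nL cRNA at 1 ng/nL and recorded 1–4 days later at 18–22 °C. Bath (mM): NaCl 96, KCl 2, CaCl2 1.8, MgCl2 2, HEPES 5, pH 7.4. Electrodes held 3 M KCl at 0.8–1.5 MΩ. Compound tested at 1 μM. Mean ± SD, n ≥ 5.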

[3] = biological target: T1, Sodium channel protein type 5 subunit alpha; experiment: Inhibition of human Nav1.5 expressed in CHO cells by automated patch clamp electrophysiology analysis
[4] = biological target: T2, Sodium channel protein type 3 subunit alpha (Homo sapiens, UniProt Q9NY46); experiment: Inhibition of human Nav1.3 expressed in CHO cells under resting state by automated patch clamp electrophysiology analysis; assay type: cell-based
T2 sequence (Q9NY46 whole entry): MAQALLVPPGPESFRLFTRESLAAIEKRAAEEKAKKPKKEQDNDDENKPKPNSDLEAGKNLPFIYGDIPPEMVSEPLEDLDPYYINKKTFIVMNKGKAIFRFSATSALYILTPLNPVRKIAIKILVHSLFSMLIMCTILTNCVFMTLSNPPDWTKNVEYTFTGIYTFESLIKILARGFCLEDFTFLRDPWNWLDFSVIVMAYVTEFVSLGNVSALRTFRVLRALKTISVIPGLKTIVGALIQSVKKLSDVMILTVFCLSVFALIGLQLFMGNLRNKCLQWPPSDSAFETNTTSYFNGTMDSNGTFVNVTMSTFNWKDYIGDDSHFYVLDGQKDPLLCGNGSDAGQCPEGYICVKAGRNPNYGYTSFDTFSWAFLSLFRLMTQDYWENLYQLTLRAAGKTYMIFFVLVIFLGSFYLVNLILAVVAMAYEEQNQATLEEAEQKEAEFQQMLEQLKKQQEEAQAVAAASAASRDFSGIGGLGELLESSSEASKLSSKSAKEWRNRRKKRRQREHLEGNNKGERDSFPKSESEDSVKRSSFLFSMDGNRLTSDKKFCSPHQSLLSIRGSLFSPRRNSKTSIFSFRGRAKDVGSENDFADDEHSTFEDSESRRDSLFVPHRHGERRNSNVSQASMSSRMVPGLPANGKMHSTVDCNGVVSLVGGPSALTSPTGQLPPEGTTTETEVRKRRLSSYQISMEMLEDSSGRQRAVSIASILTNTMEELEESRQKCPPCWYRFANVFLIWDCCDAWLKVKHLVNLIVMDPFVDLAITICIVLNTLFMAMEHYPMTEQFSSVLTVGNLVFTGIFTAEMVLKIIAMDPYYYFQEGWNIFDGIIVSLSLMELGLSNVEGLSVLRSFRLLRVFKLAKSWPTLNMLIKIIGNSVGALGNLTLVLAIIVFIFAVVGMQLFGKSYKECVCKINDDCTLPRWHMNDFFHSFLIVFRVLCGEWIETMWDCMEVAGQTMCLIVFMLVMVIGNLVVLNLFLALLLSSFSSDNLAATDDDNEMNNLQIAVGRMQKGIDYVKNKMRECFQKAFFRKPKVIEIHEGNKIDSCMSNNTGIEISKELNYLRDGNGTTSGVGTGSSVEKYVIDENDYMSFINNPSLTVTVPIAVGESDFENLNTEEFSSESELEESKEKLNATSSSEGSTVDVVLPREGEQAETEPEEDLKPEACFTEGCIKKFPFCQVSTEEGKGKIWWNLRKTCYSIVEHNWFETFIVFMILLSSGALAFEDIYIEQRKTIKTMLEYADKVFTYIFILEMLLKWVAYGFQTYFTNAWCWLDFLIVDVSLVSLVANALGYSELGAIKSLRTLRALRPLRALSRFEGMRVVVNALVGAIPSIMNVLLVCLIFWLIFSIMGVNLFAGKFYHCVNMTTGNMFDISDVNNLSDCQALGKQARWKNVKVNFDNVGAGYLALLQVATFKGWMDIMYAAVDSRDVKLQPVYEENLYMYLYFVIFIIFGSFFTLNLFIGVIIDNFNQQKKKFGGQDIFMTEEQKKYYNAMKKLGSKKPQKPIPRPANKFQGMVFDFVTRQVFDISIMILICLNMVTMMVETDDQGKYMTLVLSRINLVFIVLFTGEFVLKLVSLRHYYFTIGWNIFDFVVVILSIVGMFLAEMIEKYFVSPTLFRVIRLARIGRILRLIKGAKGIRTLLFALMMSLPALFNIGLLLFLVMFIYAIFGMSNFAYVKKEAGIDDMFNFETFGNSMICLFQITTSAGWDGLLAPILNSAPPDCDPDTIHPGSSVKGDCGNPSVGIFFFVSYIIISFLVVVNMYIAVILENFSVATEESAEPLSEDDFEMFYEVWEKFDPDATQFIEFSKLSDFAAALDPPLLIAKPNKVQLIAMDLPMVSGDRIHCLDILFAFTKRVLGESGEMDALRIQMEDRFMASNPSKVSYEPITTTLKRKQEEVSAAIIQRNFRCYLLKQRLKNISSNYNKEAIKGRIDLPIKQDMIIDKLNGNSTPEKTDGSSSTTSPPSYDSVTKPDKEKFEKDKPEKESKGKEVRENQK

[5] = biological target: T2, Sodium channel protein type 3 subunit alpha; experiment: Inhibition of human Nav1.3 expressed in CHO cells under inactivated state by automated patch clamp electrophysiology analysis; assay type: cell-based
[6] = biological target: T3, Sodium channel protein type 9 subunit alpha (Homo sapiens, UniProt Q15858); experiment: Inhibition of human Nav1.7 expressed in CHO cells under resting state by automated patch clamp electrophysiology analysis; assay type: cell-based
[7] = biological target: T3, Sodium channel protein type 9 subunit alpha; experiment: Inhibition of human Nav1.7 expressed in CHO cells under inactivated state by automated patch clamp electrophysiology analysis; assay type: cell-based
[8] = biological target: T1, Sodium channel protein type 5 subunit alpha; experiment: Inhibition of human Nav1.5 expressed in CHO cells under resting state by automated patch clamp electrophysiology analysis; assay type: cell-based
[9] = biological target: T1, Sodium channel protein type 5 subunit alpha; experiment: Inhibition of human Nav1.5 expressed in CHO cells under inactivated state by automated patch clamp electrophysiology analysis; assay type: cell-based
[10] = biological target: Sodium channel protein type 1 subunit alpha (Homo sapiens) (UniProt P35498); experiment: Inhibition of human Nav1.1 expressed in Xenopus laevis oocytes at closed state at 1 uM by two electrode voltage-clamp assay; assay type: cell-based; conditions: Oocyte; how it was run: as §1
[11] = biological target: Sodium channel protein type 2 subunit alpha (Rattus norvegicus) (UniProt P04775); experiment: Inhibition of rat Nav1.2 expressed in Xenopus laevis oocytes at closed state at 1 uM by two electrode voltage-clamp assay; assay type: cell-based; conditions: Oocyte; how it was run: as §1
[12] = biological target: Sodium channel protein type 4 subunit alpha (Rattus norvegicus) (UniProt P15390); experiment: Inhibition of rat Nav1.4 expressed in Xenopus laevis oocytes at closed state at 1 uM by two electrode voltage-clamp assay; assay type: cell-based; conditions: Oocyte; how it was run: as §1
[13] = biological target: Sodium channel protein type 8 subunit alpha (Mus musculus) (UniProt Q9WTU3); experiment: Inhibition of mouse Nav1.6 expressed in Xenopus laevis oocytes at closed state at 1 uM by two electrode voltage-clamp assay; assay type: cell-based; conditions: Oocyte; how it was run: as §1
[14] = biological target: T3, Sodium channel protein type 9 subunit alpha; experiment: Inhibition of human Nav1.7 expressed in Xenopus laevis oocytes at closed state at 1 uM by two electrode voltage-clamp assay; assay type: cell-based; conditions: Oocyte; how it was run: as §1
[15] = biological target: Sodium channel protein type 10 subunit alpha (Homo sapiens) (UniProt Q9Y5Y9); experiment: Inhibition of human Nav1.8 expressed in Xenopus laevis oocytes at closed state at 1 uM by two electrode voltage-clamp assay; assay type: cell-based; conditions: Oocyte; how it was run: as §1

Structure (SMILES) | pIC50 [1] | inhibition (INH) [2] | pIC50 [3] | pIC50 [4] | pIC50 [5] | also measured
O=C(Nc1ccc(S(=O)(=O)Nc2nccs2)cc1)c1cccn1Cc1ccccc1 | < 4.52 | Not Active | < 4.52 |  |  | 
CS(=O)(=O)NC(=O)c1ccc(NC(=O)c2cc(Br)c(Br)n2Cc2ccccc2)cc1 |  | Not Active |  |  |  | 
CS(=O)(=O)NC(=O)c1ccc(NC(=O)c2cc(Br)c(Br)n2-c2ccccc2)cc1 |  | Not Active |  |  |  | 
O=C(Nc1ccc(S(=O)(=O)Nc2nccs2)cc1)c1cccn1-c1ccccc1 | < 4.52 | Not Active | < 4.52 |  |  | 
CN(C)S(=O)(=O)NC(=O)c1ccc(NC(=O)c2cccn2Cc2ccc(Cl)cc2)cc1 |  | Not Active |  |  |  | 
O=C(Nc1ccc(S(=O)(=O)Nc2nccs2)cc1)[C@@H]1C[C@H]1c1ccccc1 |  |  |  |  |  | pIC50 ([4]; cho): 4.74; pIC50 ([5]; cho): 7.25
CC(=O)NS(=O)(=O)c1ccc(NC(=O)c2cccn2Cc2ccccc2)cc1 |  |  |  | < 4.52 | 4.64 | 
O=C(Nc1ccc(S(=O)(=O)Nc2nccs2)cc1)c1cccn1Cc1ccc(Cl)cc1 | < 4.52 | Not Active | < 4.52 |  |  | pIC50 [6]: < 4.52; pIC50 [7]: 5.08; pIC50 [8]: < 4.52; pIC50 [9]: 5.43
CC1CCCC(C)N1S(=O)(=O)c1ccc(NS(=O)(=O)c2ccc3c(c2)CC(=O)N3C)cc1 (stereo not given) |  |  |  | < 4.52 | 4.55 | 
CC(=O)NS(=O)(=O)c1ccc(NC(=O)[C@@H]2C[C@H]2c2ccccc2)cc1 | < 4.52 | Not Active | < 4.52 |  |  | 
NC1=N[C@H](O)[C@H]2[C@H]3O[C@]4(O)O[C@@H]([C@@H](O)[C@@]2(N1)[C@@H]4O)[C@]3(O)CO [TETRODOTOXIN] |  |  |  | 8.40 | 9.00 | 
C[C@H](Oc1ccc(Cl)cc1)C(=O)Nc1ccc(C(=O)NS(C)(=O)=O)cc1 |  | Not Active |  |  |  | 
CC(=O)NS(=O)(=O)c1ccc(NC(=O)c2cc(Br)c(Br)n2-c2ccccc2)cc1 |  |  |  | < 4.52 | 4.72 | 
O=C(Nc1ccc(S(=O)(=O)Nc2nccs2)cc1)c1cc(Br)c(Br)n1Cc1ccccc1 | < 4.52 | Not Active | < 4.52 |  |  | pIC50 [6]: < 4.52; pIC50 [7]: 5.15; pIC50 [8]: < 4.52; pIC50 [9]: 5.46
O=C(Nc1cccc(S(=O)(=O)Nc2nccs2)c1)c1cc(Br)c(Br)n1Cc1ccccc1 | < 4.52 | Not Active | < 4.52 |  |  | 
CS(=O)(=O)NC(=O)c1ccc(NC(=O)c2cccn2Cc2ccc(Cl)cc2)cc1 |  | Not Active |  | < 4.52 | < 4.52 | inhibition [10]: inactive; inhibition [11]: inactive; inhibition [12]: inactive; inhibition [13]: inactive; inhibition [14]: inactive; inhibition [15]: inactive
CC1CCCCN1C(=O)c1ccc(NS(=O)(=O)c2ccc3[nH]c(=O)[nH]c3c2)cc1 (stereo not given) |  |  |  | < 4.52 | < 4.52 | 
CS(=O)(=O)NC(=O)c1cccc(OC[C@@H]2C[C@H]2c2ccccc2)c1 | < 4.52 | Not Active | < 4.52 | < 4.52 | < 4.52 | inhibition [10]: inactive; inhibition [11]: inactive; inhibition [12]: inactive; inhibition [13]: inactive; inhibition [14]: inactive; inhibition [15]: inactive
CN(C)CCC=C1c2ccccc2CCc2ccccc21 [AMITRIPTYLINE] | 4.96 |  | 5.16 |  |  | pIC50 [6]: 5.00; pIC50 [7]: 5.64; pIC50 [8]: 4.70; pIC50 [9]: 5.92

Structure (SMILES) | pIC50 [1] | inhibition (INH) [2] | pIC50 [3] | pIC50 [4] | pIC50 [5] | also measured
O=C(Nc1cccc(S(=O)(=O)Nc2nccs2)c1)c1cccn1Cc1ccc(Cl)cc1 | < 4.52 | Not Active | < 4.52 |  |  | 
CN(C)S(=O)(=O)NC(=O)c1ccc(NC(=O)[C@@H]2C[C@H]2c2ccccc2)cc1 |  | Not Active |  |  |  | 
CS(=O)(=O)NC(=O)c1ccc(NC(=O)C2CC2c2ccc(F)c(F)c2)cc1 (racemic) |  | Not Active |  | < 4.52 | < 4.52 | inhibition [10]: inactive; inhibition [11]: inactive; inhibition [12]: inactive; inhibition [13]: inactive; inhibition [14]: inactive; inhibition [15]: inactive
O=C(Nc1cccc(S(=O)(=O)Nc2nccs2)c1)c1cccn1Cc1ccccc1 | < 4.52 | Not Active | < 4.52 |  |  | 
CC(CCc1ccc(O)cc1)NC(=O)Nc1ccc(S(=O)(=O)N2CCCC2)cc1 (stereo not given) |  |  |  | < 4.52 | 4.70 | 
C[C@@H](Oc1ccc(Cl)cc1)C(=O)Nc1ccc(C(=O)NS(=O)(=O)N(C)C)cc1 |  | Not Active |  |  |  | 
CC(NS(=O)(=O)c1ccc(C2=CC(c3ccc(Cl)cc3)n3nnnc3N2)cc1)C(=O)O (stereo not given) |  |  |  | < 4.52 | < 4.52 | 
O=C(Nc1nccs1)c1ccc(NC(=O)[C@@H]2C[C@H]2c2ccccc2)cc1 | < 4.52 |  | < 4.52 |  |  | pIC50 [6]: < 4.52; pIC50 [7]: < 4.52; pIC50 [8]: < 4.52; pIC50 [9]: < 4.52
CC(=O)NS(=O)(=O)c1ccc(NC(=O)CC(C)c2ccccc2)cc1 (stereo not given) |  |  |  | < 4.52 | 4.68 | 
CC(=O)NS(=O)(=O)c1ccc(NC(=O)c2cc(Br)c(Br)n2Cc2ccccc2)cc1 |  | Not Active |  |  |  | 
O=C(Nc1ccc(S(=O)(=O)Nc2nccs2)cc1)c1cc(Br)c(Br)n1-c1ccccc1 | < 4.52 | Not Active | < 4.52 |  |  | pIC50 [6]: < 4.52; pIC50 [7]: 5.03; pIC50 [8]: < 4.52; pIC50 [9]: 5.47
Cc1nn(C)cc1/C=C(\C#N)C(=O)Nc1ccc(S(=O)(=O)Nc2nccs2)cc1 | < 4.52 | Not Active | < 4.52 | 4.59 | 5.42 | inhibition [10]: inactive; inhibition [11]: inactive; inhibition [12]: inactive; inhibition [13]: inactive; inhibition [14]: inactive; inhibition [15]: inactive
CC(=O)NS(=O)(=O)c1ccc(NC(=O)c2cccn2Cc2ccc(Cl)cc2)cc1 |  | Not Active |  |  |  | 
CS(=O)(=O)NC(=O)c1ccc(NC(=O)[C@@H]2C[C@H]2c2ccccc2)cc1 |  | Not Active |  | < 4.52 | < 4.52 | inhibition [10]: inactive; inhibition [11]: inactive; inhibition [12]: inactive; inhibition [13]: inactive; inhibition [14]: inactive; inhibition [15]: inactive
C[C@@H](Oc1ccc(Cl)cc1)C(=O)Nc1ccc(C(=O)NS(C)(=O)=O)cc1 |  | Not Active |  |  |  | 
Cc1nc(-c2c(Cl)cccc2Cl)sc1C(=O)N[C@@H](Cc1ccccc1)C(=O)O |  | Not Active |  |  |  | 
CN(C)S(=O)(=O)NC(=O)c1ccc(NC(=O)c2cc3ccccc3o2)cc1 |  | Not Active |  |  |  | 
O=C(Nc1cccc(S(=O)(=O)Nc2nccs2)c1)[C@@H]1C[C@H]1c1ccccc1 | < 4.52 | Not Active | < 4.52 |  |  | 
CS(=O)(=O)NC(=O)c1ccc(OC[C@@H]2C[C@H]2c2ccccc2)cc1 | < 4.52 | Not Active | < 4.52 |  |  | 
